Assay results as given in ChEMBL document CHEMBL2086320, “New synthetic inhibitors of fatty acid synthase with anticancer activity” (J Med Chem, 2012).
Values belong to the compound of their own block, whether it stands above or below them. Calls of active or inactive are those of the source. No cut-off for these calls is given here.

Tests used:
[1] = tested on: MDA-MB-231; assay: Cytotoxicity against human MDA-MB-231 cells; assay type: functional, cell-based
Procedure, shortened: (§1)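 MTT colorimetric assay: cells seeded at 5 or 7 x 10³ cells/well, attached overnight, then given fresh medium with a range of compound concentrations for 48 h at 37 °C, 5% CO2. MTT added for 3 h, formazan dissolved in DMSO, absorbance read at 570 or 540 nm. IC50 as mean±SEM from at least two independent experiments in duplicate or triplicate.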

[2] = Antiproliferative activity against human HMEpC cells; assay type: cell-based; procedure, shortened: as §1
[3] = tested on: A-431; assay: Cytotoxicity against human A431 cells; assay type: functional, cell-based; procedure, shortened: as §1
[4] = tested on: SK-OV-3; assay: Cytotoxicity against human SKOV3 cells; assay type: functional, cell-based; procedure, shortened: as §1
[5] = Selectivity ratio of IC50 for human HL7702 cells to IC50 for human SKBR3 cells; assay type: ADME, cell-based; details: HL7702 cells (normal) versus SKBR3 cells, read-out: Ratio IC50
[6] = tested on: SK-BR-3; assay: Effect on total AKT protein levels in human SKBR3 cells up to 24 hrs; assay type: functional, cell-based
Procedure, shortened: (§2)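 SK-Br3 cells treated for set times (6, 12 or 24 h; p-HER2 also at 2 h), trypsinized, and lysed in Tris pH 7.5/EDTA/NaCl/PMSF buffer. Equal protein resolved by SDS-PAGE (3-8% gel for HER2 forms, 4-12% gel for AKT/ERK). Blots blocked in 2.5% milk/TBS-T, primary antibody overnight at 4 °C, HRP secondary, chemiluminescence; β-actin reprobe as loading control. At least two independent experiments.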

[7] = tested on: ZR-75-1; assay: Cytotoxicity against human ZR-75-1 cells; assay type: functional, cell-based; procedure, shortened: as §1
[8] = tested on: HepG2; assay: Cytotoxicity against human HepG2 cells; assay type: functional, cell-based; procedure, shortened: as §1
[9] = biological target: T1, FASN/HER2 (Homo sapiens) (UniProt P04626+P49327); assay: Inhibition of FASN/HER2 in human SK-BR-3 cells assessed as reduction in p-AKT levels after 6 hrs by Western blot analysis; assay type: cell-based; procedure, shortened: as §2
T1 sequence (P04626 whole entry, looked up): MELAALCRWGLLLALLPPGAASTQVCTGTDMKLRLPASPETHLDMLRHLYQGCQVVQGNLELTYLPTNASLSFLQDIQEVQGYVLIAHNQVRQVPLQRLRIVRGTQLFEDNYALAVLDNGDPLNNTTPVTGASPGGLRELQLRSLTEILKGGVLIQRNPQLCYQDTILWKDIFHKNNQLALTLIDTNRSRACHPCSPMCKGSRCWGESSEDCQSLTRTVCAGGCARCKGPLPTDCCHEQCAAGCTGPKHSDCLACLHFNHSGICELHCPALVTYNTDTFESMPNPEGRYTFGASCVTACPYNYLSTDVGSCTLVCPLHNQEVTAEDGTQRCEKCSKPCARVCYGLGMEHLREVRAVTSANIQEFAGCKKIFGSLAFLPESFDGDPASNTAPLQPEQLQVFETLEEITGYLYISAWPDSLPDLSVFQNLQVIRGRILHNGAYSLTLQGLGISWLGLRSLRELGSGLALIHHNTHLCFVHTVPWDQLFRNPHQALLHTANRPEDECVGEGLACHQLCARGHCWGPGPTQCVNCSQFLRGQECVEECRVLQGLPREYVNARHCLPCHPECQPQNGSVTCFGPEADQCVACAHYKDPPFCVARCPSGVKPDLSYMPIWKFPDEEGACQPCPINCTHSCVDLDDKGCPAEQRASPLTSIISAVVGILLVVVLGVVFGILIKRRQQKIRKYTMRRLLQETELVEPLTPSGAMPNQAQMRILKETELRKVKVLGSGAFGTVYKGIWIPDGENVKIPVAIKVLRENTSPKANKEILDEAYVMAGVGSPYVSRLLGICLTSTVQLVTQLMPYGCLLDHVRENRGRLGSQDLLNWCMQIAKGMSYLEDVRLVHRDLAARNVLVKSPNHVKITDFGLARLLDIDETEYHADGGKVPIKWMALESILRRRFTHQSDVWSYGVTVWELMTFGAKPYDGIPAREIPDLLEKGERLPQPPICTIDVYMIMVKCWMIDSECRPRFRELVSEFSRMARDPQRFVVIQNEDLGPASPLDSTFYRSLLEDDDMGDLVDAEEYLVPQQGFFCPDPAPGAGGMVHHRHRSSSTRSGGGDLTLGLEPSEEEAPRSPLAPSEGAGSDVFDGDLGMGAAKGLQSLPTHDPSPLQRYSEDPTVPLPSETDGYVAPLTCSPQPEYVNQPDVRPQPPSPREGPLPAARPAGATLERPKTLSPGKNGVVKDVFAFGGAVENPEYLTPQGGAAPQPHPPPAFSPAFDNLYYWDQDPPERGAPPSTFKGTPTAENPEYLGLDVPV
T1 sequence (P49327 whole entry, looked up): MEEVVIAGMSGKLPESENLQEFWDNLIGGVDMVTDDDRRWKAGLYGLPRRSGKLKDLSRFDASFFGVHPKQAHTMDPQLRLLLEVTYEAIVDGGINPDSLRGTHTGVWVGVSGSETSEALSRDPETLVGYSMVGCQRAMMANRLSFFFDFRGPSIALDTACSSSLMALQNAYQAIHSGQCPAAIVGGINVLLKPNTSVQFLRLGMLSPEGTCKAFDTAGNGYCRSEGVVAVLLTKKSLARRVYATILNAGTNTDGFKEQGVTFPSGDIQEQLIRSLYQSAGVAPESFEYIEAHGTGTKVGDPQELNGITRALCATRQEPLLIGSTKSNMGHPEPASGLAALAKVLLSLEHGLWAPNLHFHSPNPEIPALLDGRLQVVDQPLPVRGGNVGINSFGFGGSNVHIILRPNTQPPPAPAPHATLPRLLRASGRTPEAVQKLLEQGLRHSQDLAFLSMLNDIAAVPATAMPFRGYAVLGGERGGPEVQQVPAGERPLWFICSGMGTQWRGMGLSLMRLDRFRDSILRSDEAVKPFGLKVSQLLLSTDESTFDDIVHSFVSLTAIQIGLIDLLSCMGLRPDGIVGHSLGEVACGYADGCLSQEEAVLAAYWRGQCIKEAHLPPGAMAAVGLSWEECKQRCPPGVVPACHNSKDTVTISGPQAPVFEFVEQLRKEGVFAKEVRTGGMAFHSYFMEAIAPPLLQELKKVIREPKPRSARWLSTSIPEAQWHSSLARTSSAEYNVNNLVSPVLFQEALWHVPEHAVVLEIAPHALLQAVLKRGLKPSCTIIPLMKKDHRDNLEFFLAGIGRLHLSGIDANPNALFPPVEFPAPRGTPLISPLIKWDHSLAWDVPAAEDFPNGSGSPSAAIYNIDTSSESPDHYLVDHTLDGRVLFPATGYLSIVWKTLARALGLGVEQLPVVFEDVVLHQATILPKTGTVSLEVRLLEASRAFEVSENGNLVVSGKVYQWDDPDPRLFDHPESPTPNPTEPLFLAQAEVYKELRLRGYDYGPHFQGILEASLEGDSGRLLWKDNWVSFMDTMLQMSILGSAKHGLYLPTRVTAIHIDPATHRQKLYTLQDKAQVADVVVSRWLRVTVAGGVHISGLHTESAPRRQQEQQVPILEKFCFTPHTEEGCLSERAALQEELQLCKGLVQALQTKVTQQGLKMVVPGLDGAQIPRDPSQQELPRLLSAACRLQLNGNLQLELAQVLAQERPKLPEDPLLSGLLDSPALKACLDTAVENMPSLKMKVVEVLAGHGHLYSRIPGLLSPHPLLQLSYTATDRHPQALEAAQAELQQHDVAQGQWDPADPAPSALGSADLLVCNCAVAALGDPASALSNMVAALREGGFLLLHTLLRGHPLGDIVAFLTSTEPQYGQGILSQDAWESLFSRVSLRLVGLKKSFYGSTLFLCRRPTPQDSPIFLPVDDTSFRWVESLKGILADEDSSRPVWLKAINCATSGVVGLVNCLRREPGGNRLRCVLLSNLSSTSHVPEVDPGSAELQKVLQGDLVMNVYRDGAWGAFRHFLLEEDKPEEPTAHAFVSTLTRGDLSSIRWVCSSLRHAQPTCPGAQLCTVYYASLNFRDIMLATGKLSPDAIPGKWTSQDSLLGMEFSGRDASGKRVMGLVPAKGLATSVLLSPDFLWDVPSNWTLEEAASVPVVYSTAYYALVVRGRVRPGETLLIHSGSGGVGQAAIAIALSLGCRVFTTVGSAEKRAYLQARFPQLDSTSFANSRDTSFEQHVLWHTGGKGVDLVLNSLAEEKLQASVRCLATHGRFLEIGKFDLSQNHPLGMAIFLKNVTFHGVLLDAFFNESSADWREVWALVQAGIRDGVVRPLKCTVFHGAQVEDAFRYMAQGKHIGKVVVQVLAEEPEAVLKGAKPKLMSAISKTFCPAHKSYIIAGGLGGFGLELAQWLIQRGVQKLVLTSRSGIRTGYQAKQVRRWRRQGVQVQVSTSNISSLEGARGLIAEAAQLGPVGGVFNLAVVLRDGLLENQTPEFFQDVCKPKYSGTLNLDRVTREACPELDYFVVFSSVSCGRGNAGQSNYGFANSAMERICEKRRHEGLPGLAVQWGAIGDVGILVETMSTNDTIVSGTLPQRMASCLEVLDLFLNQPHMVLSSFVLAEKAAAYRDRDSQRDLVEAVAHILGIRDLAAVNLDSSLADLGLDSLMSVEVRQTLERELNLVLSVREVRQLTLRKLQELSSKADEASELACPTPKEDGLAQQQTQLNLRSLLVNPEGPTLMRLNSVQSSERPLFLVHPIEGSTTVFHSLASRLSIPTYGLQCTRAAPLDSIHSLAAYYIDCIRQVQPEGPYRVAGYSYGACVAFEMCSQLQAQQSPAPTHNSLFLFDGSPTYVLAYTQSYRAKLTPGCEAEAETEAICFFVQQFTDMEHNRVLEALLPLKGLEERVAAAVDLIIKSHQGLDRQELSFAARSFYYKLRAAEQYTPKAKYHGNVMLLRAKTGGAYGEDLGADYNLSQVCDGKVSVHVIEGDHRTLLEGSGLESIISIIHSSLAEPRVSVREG

[10] = Cytotoxicity against human HCC827 cells; assay type: functional, cell-based; procedure, shortened: as §1
[11] = tested on: Mus musculus; assay: Toxicity against C57BL/6J mouse assessed as weight loss at 30 to 75 mg/kg, ip administered as single dose measured after 24 hrs; assay type: organism-based; parameters: dose 30-75 mg/kg, route intraperitoneal; details: in vivo
Procedure, shortened: (§3)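 Male C57BL/6J mice, 12 weeks, 23-25 g, acclimatized one week on standard chow, 12 h/12 h light/dark, 22 °C; 4 per group. Fasted 12 h during dark cycle, then one i.p. injection (0.5 mL) of compound or vehicle (DMSO dissolved in RPMI 1640). Free access to chow for 24 h, then body weight recorded and behaviour observed. Weight data mean ± SEM, n=4.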

[12] = tested on: PANC-1; assay: Cytotoxicity against human PANC1 cells; assay type: functional, cell-based; procedure, shortened: as §1
[13] = Antiproliferative activity against human HL7702 cells; assay type: cell-based; details: L02; procedure, shortened: as §1
[14] = tested on: SK-BR-3; assay: Cytotoxicity against human SKBR3 cells transfected with FASN specific siRNA assessed as cell death up to 10 uM by MTT assay; assay type: functional, cell-based
Procedure, shortened: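 SK-Br3 cells transfected with a pool of three FASN-specific siRNAs (72 h), run alongside control-transfected cells. MTT viability read after 24 h compound exposure instead of 48 h. Knockdown checked by FASN immunoblot with β-actin. Mean±SEM of three experiments in duplicate; Student's t-test against the same concentration in control-transfected cells.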

[15] = biological target: Receptor tyrosine-protein kinase erbB-2 (Homo sapiens) (UniProt P04626); assay: Inhibition of HER2 phosphorylation in human SK-BR-3 cells after 2 hrs by Western blot analysis; assay type: cell-based; procedure, shortened: as §2
Receptor tyrosine-protein kinase erbB-2 (Homo sapiens), sequence (P04626 whole entry): as the sequence (P04626 whole entry, looked up) above

[16] = tested on: Bel-7402; assay: Cytotoxicity against human Bel7402 cells; assay type: functional, cell-based; procedure, shortened: as §1
[17] = tested on: Mus musculus; assay: Toxicity against C57BL/6J mouse assessed as altered behaviour at 30 to 75 mg/kg, ip administered as single dose measured after 24 hrs; assay type: organism-based; parameters: dose 30-75 mg/kg, route intraperitoneal; details: in vivo; procedure, shortened: as §3
[18] = biological target: Fatty acid synthase (Homo sapiens) (UniProt P49327); assay: Inhibition of FASN in human SK-BR-3 cells assessed as oxidation of NADPH at 4 uM after 24 hrs by Spectrophotometric analysis relative to control; assay type: cell-based
Fatty acid synthase (Homo sapiens), sequence (P49327 whole entry, looked up): as the sequence (P49327 whole entry, looked up) above

[19] = tested on: AU565; assay: Cytotoxicity against human AU565 cells; assay type: functional, cell-based; procedure, shortened: as §1
[20] = tested on: SK-HEP1; assay: Cytotoxicity against human SKHEP1 cells; assay type: functional, cell-based; procedure, shortened: as §1
[21] = tested on: SK-BR-3; assay: Induction of apoptosis in human SKBR3 cells assessed as cleavage of PARP by Western blot analysis; assay type: functional, cell-based; details: TDE = time-dependent effect
Procedure, shortened: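 SK-Br3 cells treated for up to 48 h, then immunoblotted for PARP on a 4-12% SDS gel. Intact PARP at 116 kDa, cleavage fragment at 89 kDa. Chemiluminescent detection with β-actin reprobe as loading control. At least two independent experiments.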

[22] = tested on: SK-BR-3; assay: Cytotoxicity against human SKBR3 cells; assay type: functional, cell-based
Procedure, shortened: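 SK-Br3 cells (McCoy's 5A, 10% FBS) in MTT assay: seeded at 5 or 7 x 10³ cells/well, attached overnight, exposed 48 h to a range of concentrations. MTT 3 h at 37 °C, formazan in DMSO, absorbance at 570 or 540 nm. IC50 as mean±SEM of two independent experiments in triplicate.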

[23] = biological target: Carnitine O-palmitoyltransferase 1, liver isoform (Rattus norvegicus, UniProt P32198); assay: Stimulation of rat CPT1A expressed in Pichia pastoris mitochondrial using [3H]carnitine after 3 mins by forward exchange method; assay type: ADME; details: 0.05 h
Procedure, shortened: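 Mitochondria isolated from GS115 Pichia pastoris expressing rat CPT1A, used in a forward exchange assay with 200 µM inhibitor, 2 mM L-[³H]carnitine, 80 µM palmitoyl-CoA, 20 mM HEPES pH 7.0, 1% fatty-acid-free albumin and 40-75 mM KCl. Incubated 3 min at 30 °C, stopped with perchloric acid, butanol-extracted [³H]palmitoylcarnitine counted. Mean±SEM of at least three independent mitochondrial preparations.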

[24] = Selectivity ratio of IC50 for human HMEpC cells to IC50 for human SKBR3 cells; assay type: ADME, cell-based, SK-BR-3; details: HMEpC cells (normal) versus SKBR3 cells, read-out: Ratio IC50
[25] = tested on: SK-BR-3; assay: Effect on total HER2 protein levels in human SKBR3 cells up to 6 hrs by ELISA; assay type: functional, cell-based
[26] = biological target: Receptor tyrosine-protein kinase erbB-2 (Homo sapiens) (UniProt P04626); assay: Inhibition of HER2 signaling in human SK-BR-3 cells up to 24 hrs; assay type: cell-based; procedure, shortened: as §2
[27] = tested on: Mus musculus; assay: Toxicity against C57BL/6J mouse assessed as distress at 30 to 75 mg/kg, ip administered as single dose measured after 24 hrs; assay type: organism-based; parameters: dose 30-75 mg/kg, route intraperitoneal; details: in vivo; procedure, shortened: as §3
[28] = tested on: NCI-H460; assay: Cytotoxicity against human H460 cells; assay type: functional, cell-based; procedure, shortened: as §1
[29] = tested on: Mus musculus; assay: Toxicity against C57BL/6J mouse assessed as signs of suffering at 30 to 75 mg/kg, ip administered as single dose measured after 24 hrs; assay type: organism-based; parameters: dose 30-75 mg/kg, route intraperitoneal; details: in vivo; procedure, shortened: as §3
[30] = tested on: A549; assay: Cytotoxicity against human A549 cells; assay type: functional, cell-based; procedure, shortened: as §1
[31] = biological target: Receptor tyrosine-protein kinase erbB-2 (Homo sapiens) (UniProt P04626); assay: Inhibition of HER2 phosphorylation in human SK-BR-3 cells after 6 hrs by Western blot analysis; assay type: cell-based
Procedure, shortened: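 SK-Br3 cells treated for 6, 12 or 24 h, harvested with trypsin-EDTA, lysed in Tris-HCl pH 7.5/EDTA/NaCl/PMSF buffer at 4 °C. Equal protein run on 3-8% SDS-PAGE and transferred to nitrocellulose. Membranes probed overnight at 4 °C with anti-phospho-HER2 mouse monoclonal, then peroxidase secondary and chemiluminescence. Re-probed for β-actin as loading control. Gels are representative of at least two independent experiments.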

[32] = tested on: BT-20; assay: Cytotoxicity against human BT20 cells; assay type: functional, cell-based; procedure, shortened: as §1
[33] = biological target: T1, FASN/HER2 (Homo sapiens); assay: Inhibition of FASN/HER2 in human SK-BR-3 cells assessed as reduction in p-ERK1/2 levels after 6 hrs by Western blot analysis; assay type: cell-based; procedure, shortened: as §2
[34] = tested on: Mus musculus; assay: Toxicity against C57BL/6J mouse assessed as change in food intake at 30 to 75 mg/kg, ip administered as single dose measured after 24 hrs; assay type: organism-based; parameters: dose 30-75 mg/kg, route intraperitoneal; details: in vivo; procedure, shortened: as §3
[35] = tested on: HCT-116; assay: Cytotoxicity against human HCT116 cells; assay type: functional, cell-based; procedure, shortened: as §1
[36] = tested on: SK-BR-3; assay: Effect on total HER2 protein levels in human SKBR3 cells up to 6 hrs by Western blot analysis; assay type: functional, cell-based; procedure, shortened: as §2
[37] = tested on: SK-BR-3; assay: Effect on total ERK1/2 protein levels in human SKBR3 cells up to 24 hrs; assay type: functional, cell-based; procedure, shortened: as §2
[38] = tested on: SK-BR-3; assay: Effect on total HER protein levels in human SKBR3 cells up to 24 hrs; assay type: functional, cell-based; procedure, shortened: as §2
[39] = tested on: SK-BR-3; assay: Cytotoxicity against human SKBR3 cells after 48 hrs by MTT assay; assay type: functional, cell-based; details: SK-BR-3, 48 h; procedure, shortened: as §1
[40] = tested on: MCF7; assay: Cytotoxicity against human MCF7 cells; assay type: functional, cell-based; procedure, shortened: as §1
[41] = tested on: Mus musculus; assay: Toxicity against C57BL/6J mouse assessed as weight loss at 30 mg/kg, ip administered as single dose measured after 24 hrs; assay type: organism-based; parameters: dose 30 mg/kg, route intraperitoneal; details: in vivo; procedure, shortened: as §3
[42] = tested on: Mus musculus; assay: Toxicity against C57BL/6J mouse assessed as signs of suffering at 30 mg/kg, ip administered as single dose measured after 24 hrs; assay type: organism-based; parameters: dose 30 mg/kg, route intraperitoneal; details: in vivo; procedure, shortened: as §3

inhibition [9]: Active
inhibition [15]: Active
inhibition [18]: 90%
inhibition [26]: Active
inhibition [31]: Active
inhibition [33]: Active
SMILES: O=C(Oc1ccc(-c2ccc(OC(=O)c3cc(O)c(O)c(O)c3)cc2)cc1)c1cc(O)c(O)c(O)c1
IC50 [1]: 5 µM
IC50 [2]: 31 µM
IC50 [3]: 1.4 µM
IC50 [4]: 5 µM
selectivity ratio [5]: 10
Activity [6]: inactive
IC50 [7]: 1.9 µM
IC50 [8]: 70 µM
IC50 [10]: 14 µM
Activity [11]: Non-toxic
IC50 [12]: 2.1 µM
IC50 [13]: 41 µM
Activity [14]: inactive
IC50 [16]: 40 µM
Activity [17]: Non-toxic
IC50 [19]: 24 µM
IC50 [20]: 56 µM
Activity [21]: tde
IC50 [22]: 4 µM
Activity [23]: Non-toxic
selectivity ratio [24]: 8
Activity [25]: inactive
Activity [27]: Non-toxic
IC50 [28]: 9 µM
Activity [29]: Non-toxic
IC50 [30]: 17 µM
IC50 [32]: 17 µM
Activity [34]: Non-toxic
IC50 [35]: 4 µM
Activity [36]: inactive
Activity [37]: inactive
Activity [38]: inactive
IC50 [39]: 4 µM
IC50 [40]: 3.8 µM

SMILES: C=C1C(=O)O[C@H](CCCCCCCC)[C@H]1C(=O)O (relative stereo)
Activity [41]: 21%
Activity [42]: Toxic
